Activity calls are given as the source filed them. The calls are words filed in the database; no cut-off is given here.
How the values were obtained:
[1] = system: Rattus norvegicus; assay: Compound was tested for antinociceptive activity in heat stimulus rat tail flick assay after subcutaneous administration of the drug at a dose of 29 umol/Kg; Inactive; format: functional, organism-based
[2] = system: Mus musculus; assay: Narcotic agonistic activity in acetic acid mouse writhing assay after subcutaneous administration of the drug; format: functional; conditions: sc
Procedure, shortened: (§1)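 Subcutaneous dosing. Salts were given in distilled H2O, and free bases were dissolved with 1 N HCl and then diluted. Each ED50 (agonist) or AD50 (antagonist) came from at least three doses, with at least five animals per dose.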

[3] = system: Rattus norvegicus; assay: Narcotic antagonist activity in heat stimulus rat tail flick assay after subcutaneous administration; format: functional; conditions: sc; procedure, shortened: as §1
[4] = system: Mus musculus; assay: Compound was tested for narcotic agonistic activity in acetic acid mouse writhing assay after subcutaneous administration of the drug at a dose of 25 uM/kg; Inactive; format: functional, organism-based
[5] = system: Mus musculus; assay: Compound was tested for narcotic agonistic activity in acetic acid mouse writhing assay after subcutaneous administration of the drug at a dose of 28 uM/kg; Inactive; format: functional, organism-based
[6] = system: Rattus norvegicus; assay: Compound was tested for antinociceptive activity in heat stimulus rat tail flick assay after subcutaneous administration of the drug at a dose of 25 umol/Kg; Inactive; format: functional, organism-based
[7] = system: Mus musculus; assay: Compound was tested for narcotic agonistic activity in acetic acid mouse writhing assay after subcutaneous administration of the drug at a dose of 18 uM/kg; Inactive; format: functional, organism-based
[8] = system: Rattus norvegicus; assay: Compound was tested for antinociceptive activity in heat stimulus rat tail flick assay after subcutaneous administration of the drug; format: functional; conditions: sc; procedure, shortened: as §1
[9] = system: Mus musculus; assay: Compound was tested for narcotic agonistic activity in acetic acid mouse writhing assay after subcutaneous administration of the drug at a dose of 23 uM/kg; Inactive; format: functional, organism-based
[10] = system: Rattus norvegicus; assay: Compound was tested for antinociceptive activity in heat stimulus rat tail flick assay after subcutaneous administration of the drug at a dose of 23 umol/Kg; Inactive; format: functional, organism-based
[11] = system: Rattus norvegicus; assay: Compound was tested for antinociceptive activity in heat stimulus rat tail flick assay after subcutaneous administration of the drug at a dose of 30 umol/Kg; Inactive; format: functional, organism-based
[12] = system: Rattus norvegicus; assay: Compound was tested for antinociceptive activity in heat stimulus rat tail flick assay after subcutaneous administration of the drug at a dose of 21 umol/Kg; Inactive; format: functional, organism-based
[13] = system: Rattus norvegicus; assay: Compound was tested for antinociceptive activity in heat stimulus rat tail flick assay after subcutaneous administration of the drug at a dose of 18 umol/Kg; Inactive; format: functional, organism-based
[14] = system: Mus musculus; assay: Compound was tested for narcotic agonistic activity in acetic acid mouse writhing assay after subcutaneous administration of the drug at a dose of 26 uM/kg; Inactive; format: functional, organism-based
[15] = system: Rattus norvegicus; assay: Compound was tested for antinociceptive activity in heat stimulus rat tail flick assay after subcutaneous administration of the drug at a dose of 28 umol/Kg; Inactive; format: functional, organism-based

Compound | ED50 [2] | ED50 [3] | further results
COc1ccc2c3c1O[C@H]1c4[nH]c(C)cc4CC4C(C2)N(C)CCC341 (stereo not given in full) | > 29 µmol/kg |  | ED50 [1]: inactive
C[C@H]1CC2C3Cc4ccc(O)c5c4C2(CCN3CC2CCC2)[C@@H](O5)C1=O (stereo not given in full) | 0.8 µmol/kg | 33.1 µmol/kg | 
COc1ccc2c(c1O)C13CCN(CC4CCC4)C(C2)C1[C@@H](C)[C@H](C)C(=O)C3 (stereo not given in full) | 14 µmol/kg | > 22 µmol/kg | 
COc1ccc2c3c1OC1C(=O)[C@@H](C)CC4C(C2)N(CC2CC2)CCC314 (stereo not given in full) |  | 4.1 µmol/kg | ED50 [4]: inactive
COc1ccc2c3c1O[C@H]1C(=O)CC[C@@]4(O)[C@@H](C2)N(CC2CC2)CC[C@]314 |  | 0.7 µmol/kg | ED50 [5]: inactive
COc1ccc2c3c1O[C@H]1C(=O)[C@@H](Cc4ccccc4)CC4C(C2)N(C)CCC341 (stereo not given in full) | > 25 µmol/kg |  | ED50 [6]: inactive
COc1ccc2c3c1O[C@H]1[C@@H](O)[C@@H](CC(C)(C)O)CC4C(C2)N(C)CCC341 (stereo not given in full) |  |  | ED50 [7]: inactive; ED50 [8]: > 18 µmol/kg
CN1CC[C@]23c4c5ccc(O)c4O[C@H]2C(=O)CC[C@H]3[C@H]1C5 [HYDROMORPHONE] | 0.3 µmol/kg |  | ED50 [8]: 1.3 µmol/kg
COc1ccc2c3c1O[C@H]1C(=O)[C@@H](C)CC4C(C2)N(C)CCC341 (stereo not given in full) | 2.7 µmol/kg |  | ED50 [8]: 4.2 µmol/kg
O=C1CC[C@@]2(O)[C@H]3Cc4ccc(O)c5c4[C@@]2(CCN3CC2CC2)[C@H]1O5 [NALTREXONE] | > 28 µmol/kg | 0.2 µmol/kg | 
COc1ccc2c3c1O[C@H]1C(=O)[C@@H](C)CC4C(C2)N(CC2CCC2)CCC341 (stereo not given in full) | > 25 µmol/kg | > 25 µmol/kg | 
COc1ccc2c3c1O[C@H]1C(=O)CC[C@@]4(O)[C@@H](C2)N(C)CC[C@]314 [OXYCODONE] | 1.5 µmol/kg |  | ED50 [8]: 2.9 µmol/kg
COc1ccc2c3c1O[C@H]1C(=O)[C@@H](CC(C)(C)C)CC4C(C2)N(C)CCC341 (stereo not given in full) |  |  | ED50 [9]: inactive; ED50 [10]: inactive
COc1ccc2c3c1O[C@H]1C(=O)[C@@H](CO)CC4C(C2)N(C)CCC341 (stereo not given in full) | 9.1 µmol/kg |  | ED50 [11]: inactive
C=CCN1CC[C@]23c4c5ccc(O)c4O[C@H]2[C@@H](O)C=C[C@H]3[C@H]1C5 [NALORPHINE] | 3.5 µmol/kg | 2.5 µmol/kg | 
COc1ccc2c3c1O[C@H]1[C@@H](O)C=C[C@H]4[C@@H](C2)N(C)CC[C@@]341 [CODEINE] | 10.3 µmol/kg |  | ED50 [8]: 75 µmol/kg
C[C@H]1[C@H]2Cc3ccc(O)cc3[C@]1(C)CCN2CC1CC1 [CYCLAZOCINE] | 0.4 µmol/kg | 0.8 µmol/kg | 
CC[C@H]1CC2C3Cc4ccc(OC)c5c4C2(CCN3C)[C@@H](O5)C1=O (stereo not given in full) | 4.6 µmol/kg |  | ED50 [12]: inactive
CCCCC[C@H]1CC2C3Cc4ccc(OC)c5c4C2(CCN3C)[C@@H](O5)C1=O (stereo not given in full) | 20.7 µmol/kg |  | 
COc1ccc2c(c1OC)C13CCN(CC4CC4)C(C2)C1C[C@H](C)C(=O)C3 (stereo not given in full) | 9.1 µmol/kg | ~25 µmol/kg | 
O=C1CCC2C3Cc4ccc(O)c5c4C2(CCN3CC2CCC2)[C@H]1O5 (stereo not given in full) | 0.2 µmol/kg | 5 µmol/kg | 
COc1ccc2c(c1O)C13CCN(CC4CC4)C(C2)C1C[C@H](C)C(=O)C3 (stereo not given in full) | 9.7 µmol/kg | > 28 µmol/kg | 

Compound | ED50 [2] | ED50 [3] | further results
O=C1CCC2C3Cc4ccc(O)c5c4C2(CCN3CC2CC2)[C@H]1O5 (stereo not given in full) | 4.1 µmol/kg | 0.6 µmol/kg | 
COc1ccc2c3c1O[C@H]1C(=O)CCC4(O)C(C2)N(CC2CCC2)CCC314 (stereo not given in full) | 16.2 µmol/kg | > 18 µmol/kg | 
COc1ccc2c3c1O[C@H]1C(=O)CC[C@H]4[C@@H](C2)N(C)CC[C@]314 [HYDROCODONE] | 2.4 µmol/kg |  | ED50 [8]: 5.2 µmol/kg
COc1ccc2c3c1O[C@H]1C(=O)[C@@H](C)[C@H](C)C4C(C2)N(CC2CCC2)CCC341 (stereo not given in full) | > 26 µmol/kg | > 26 µmol/kg | 
CC(C)=CCN1CC[C@]2(C)c3cc(O)ccc3C[C@H]1[C@H]2C [(+)-PENTAZOCINE] | 13 µmol/kg | 36.4 µmol/kg | 
Oc1ccc2c(c1)[C@@]13CCCC[C@@]1(O)[C@@H](C2)N(CC1CCC1)CC3 [BUTORPHANOL] | 0.3 µmol/kg | 2 µmol/kg | 
COc1ccc2c3c1O[C@H]1C(=O)[C@@H](C)CC4(O)C(C2)N(CC2CC2)CCC314 (stereo not given in full) | 18.7 µmol/kg | 25.4 µmol/kg | 
COc1ccc2c3c1O[C@H]1C(=O)[C@@H](C)CC4(O)C(C2)N(CC2CCC2)CCC314 (stereo not given in full) | 1.2 µmol/kg |  | ED50 [13]: inactive
O=C1CCC2(O)C3Cc4ccc(O)c5c4C2(CCN3CC2CCC2)[C@H]1O5 (stereo not given in full) | 9.7 µmol/kg | 1.1 µmol/kg | 
C[C@@H]1C(=O)[C@@H]2Oc3c(O)ccc4c3C23CCN(CC2CC2)C(C4)C3[C@H]1C (stereo not given in full) |  | 1.5 µmol/kg | ED50 [14]: inactive
COc1ccc2c3c1O[C@H]1C(=O)/C(=C/N(C)C)CC4C(C2)N(C)CCC341 (stereo not given in full) | 11 µmol/kg |  | ED50 [15]: inactive
C[C@@H]1C(=O)[C@@H]2Oc3c(O)ccc4c3C23CCN(CC2CCC2)C(C4)C3[C@H]1C (stereo not given in full) | 15 µmol/kg | 6.5 µmol/kg | 
CN1CC[C@]23c4c5ccc(O)c4O[C@H]2[C@@H](O)C=C[C@H]3[C@H]1C5 [MORPHINE] |  |  | ED50 [8]: 19 µmol/kg
COc1ccc2c3c1O[C@H]1c4oc(C)cc4CC4C(C2)N(C)CCC341 (stereo not given in full) | 12.3 µmol/kg |  | ED50 [11]: inactive
COc1ccc2c3c1O[C@H]1C(=O)CCC4C(C2)N(CC2CC2)CCC341 (stereo not given in full) | 39.6 µmol/kg | 7.9 µmol/kg | 
C[C@H]1CC2C3Cc4ccc(O)c5c4C2(CCN3CC2CC2)C(O5)C1=O (stereo not given in full) | 1.1 µmol/kg | 4.4 µmol/kg | 
COc1ccc2c3c1O[C@H]1C(=O)[C@@H](C)[C@H](C)C4C(C2)N(CC2CC2)CCC341 (stereo not given in full) | > 25 µmol/kg | 2.4 µmol/kg | 
COc1ccc2c(c1O)C13CCN(CC4CC4)C(C2)C1[C@@H](C)[C@H](C)C(=O)C3 (stereo not given in full) | > 25 µmol/kg | > 25 µmol/kg | 
C[C@H]1CC2(O)C3Cc4ccc(O)c5c4C2(CCN3CC2CCC2)[C@@H](O5)C1=O (stereo not given in full) | 3.5 µmol/kg | 14.6 µmol/kg | 
C[C@H]1CC2(O)C3Cc4ccc(O)c5c4C2(CCN3CC2CC2)[C@@H](O5)C1=O (stereo not given in full) |  | 0.09 µmol/kg | ED50 [14]: inactive
COc1ccc2c3c1O[C@H]1C(=O)CCC4C(C2)N(CC2CCC2)CCC341 (stereo not given in full) | 20.3 µmol/kg |  | 
COc1ccc2c3c1O[C@H]1[C@@H](O)[C@@H](CC(C)=O)CC4C(C2)N(C)CCC341 (stereo not given in full) | > 28 µmol/kg |  | ED50 [15]: inactive

Source: ChEMBL document CHEMBL1121911, “Analgesic narcotic antagonists. 8. 7 alpha-Alkyl-4,5 alpha-epoxymorphinan-6-ones” (1981)
